≈ marks a conversion by molar mass, not a printed value.
Columns and labels:
MV4-11 = assay: Antiproliferative activity against human MV4-11 cells after 72 hrs by Celltiter-Glo luminescent cell viability assay; format: functional, cell-based; conditions: MV4-11, 72 h
How it was run: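 MV4-11 leukaemia cells, 72 h proliferation assay, luminescence read-out; IC50 determined from concentration–response.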

[1] = buffer, pH 10.5
[2] = Aqueous solubility in pH 5.5 phosphate buffer at 120 uM after 24 hrs by HPLC method; format: physicochemical; conditions: for solubility at 24 h, 120 µM: phosphate buffer, pH 5.5
[3] = n-Octanol-buffer distribution coefficient, log D of the compound at pH 5.5 after 1 hr by shake flask method; format: physicochemical
[4] = system: Receptor-type tyrosine-protein kinase FLT3 (Homo sapiens), P36888 [UNDEFINED MUTATION]; assay: Inhibition of FLT3 ITD mutant (unknown origin) using TAMRA-Src- tide as substrate at 12.5 uM after 1 hr by fluorescence polarization assay relative to control
How it was run: (§1)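 FLT3-ITD kinase inhibition by fluorescence polarization IMAP assay; each compound tested at 12.5 and 1.25 μM; percent inhibition, average of two parallel measurements.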

[5] = Apparent partition coefficient, log P of the compound in n-octanol/aqueous mixture at pH 7.4 after 1 hr by shake flask method; format: physicochemical
[6] = Dissociation constant, pKa of the compound at 25 to 50 uM by UV spectroscopy; format: physicochemical
How it was run: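 Carboxyl pKa by automated UV/pH titration with MeOH as co-solvent.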

[7] = system: Receptor-type tyrosine-protein kinase FLT3 (Homo sapiens), P36888 [UNDEFINED MUTATION]; assay: Inhibition of FLT3 ITD mutant (unknown origin) using TAMRA-Src- tide as substrate at 1.25 uM after 1 hr by fluorescence polarization assay relative to control; how it was run: as §1
[8] = n-Octanol-buffer distribution coefficient, log D of the compound at pH 7.4 after 1 hr by shake flask method; format: physicochemical
[9] = Lipophilicity, chromatographic hydrophobicity index of the compound at pH 7.4 by HPLC method; format: physicochemical; conditions: buffer
How it was run: (§2)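 RP-HPLC with buffer/acetonitrile gradient elution; CHI profile at starting pH 10.5, 7.4, 5.5 and 1.2; values given as average of the compound group.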

[10] = Lipophilicity, chromatographic hydrophobicity index of the compound at pH 1.2 by HPLC method; format: physicochemical; conditions: buffer; how it was run: as §2
[11] = Aqueous solubility in pH 7.4 phosphate buffer at 120 uM after 24 hrs by HPLC method; format: physicochemical
[12] = Lipophilicity, chromatographic hydrophobicity index of the compound at pH 5.5 by HPLC method; format: physicochemical; conditions: buffer; how it was run: as §2

Chain of Receptor-type tyrosine-protein kinase FLT3 (Homo sapiens), P36888 [UNDEFINED MUTATION] (P36888 whole entry, looked up, change not shown): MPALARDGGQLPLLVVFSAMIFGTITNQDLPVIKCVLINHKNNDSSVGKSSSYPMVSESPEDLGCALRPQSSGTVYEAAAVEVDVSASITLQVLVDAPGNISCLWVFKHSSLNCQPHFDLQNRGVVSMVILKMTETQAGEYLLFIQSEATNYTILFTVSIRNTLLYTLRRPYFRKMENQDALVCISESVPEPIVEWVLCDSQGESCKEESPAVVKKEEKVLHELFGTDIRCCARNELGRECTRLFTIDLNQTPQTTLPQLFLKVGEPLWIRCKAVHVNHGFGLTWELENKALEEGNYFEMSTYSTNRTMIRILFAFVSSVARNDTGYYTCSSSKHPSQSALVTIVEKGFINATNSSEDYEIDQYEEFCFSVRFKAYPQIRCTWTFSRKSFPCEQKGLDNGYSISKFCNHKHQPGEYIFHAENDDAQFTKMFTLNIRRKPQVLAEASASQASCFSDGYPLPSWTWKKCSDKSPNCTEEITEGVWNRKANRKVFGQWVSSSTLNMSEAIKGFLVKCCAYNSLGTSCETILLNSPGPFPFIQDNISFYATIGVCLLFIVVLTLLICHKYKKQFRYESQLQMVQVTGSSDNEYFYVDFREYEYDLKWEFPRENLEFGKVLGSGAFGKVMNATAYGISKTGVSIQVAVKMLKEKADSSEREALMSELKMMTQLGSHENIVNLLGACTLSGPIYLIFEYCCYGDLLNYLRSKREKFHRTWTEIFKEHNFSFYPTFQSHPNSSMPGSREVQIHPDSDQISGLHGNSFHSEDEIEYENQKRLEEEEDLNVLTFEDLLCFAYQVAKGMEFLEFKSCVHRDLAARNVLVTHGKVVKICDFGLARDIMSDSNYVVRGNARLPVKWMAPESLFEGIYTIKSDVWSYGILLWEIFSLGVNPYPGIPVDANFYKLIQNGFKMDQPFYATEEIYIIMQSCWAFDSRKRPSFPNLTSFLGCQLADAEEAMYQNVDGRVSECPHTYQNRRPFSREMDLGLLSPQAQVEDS

For `COC(=O)c1ccc2c(c1)/C(=C/c1[nH]c(C)c(C(=O)N[C@@H](Cc3ccccc3)C(=O)O)c1C)C(=O)N2`, the IC50 (MV4-11) was 2.2 µM, the CHI [1] was 51 and the solubility at 24 h, 120 µM [2] was under 5 µM. It also gave a logD at 1 h [3] of 2.23, an inhibition [4] of over 100% and a logD at 1 h [5] of 4.73. It also gave a pKa at up to 50 µM [6] of 3, an inhibition [7] of 90.9% and a logD at 1 h [8] of 0.33. For the same compound, the CHI [9] was 53, the CHI [10] was 76 and the solubility at 24 h, 120 µM [11] was at least 120 µM. For the same compound, the CHI [12] was 54.

With `COC(=O)CC[C@H](NC(=O)c1ccc2c(c1)/C(=C/c1[nH]c(C)c(C(=O)N[C@@H](Cc3ccccc3)C(=O)O)c1C)C(=O)N2)C(=O)OC` the CHI [1] was 46, the solubility at 24 h, 120 µM [2] was 30 µM (≈ 18.9 µg/mL) and the logD at 1 h [3] was 1.16. The inhibition [4] was over 100%, the logD at 1 h [5] was 3.62 and the pKa at up to 50 µM [6] was 3.04. It also gave an inhibition [7] of 58.7%, a logD at 1 h [8] of -0.74 and a CHI [9] of 49. For the same compound, the CHI [10] was 67, the solubility at 24 h, 120 µM [11] was 100 µM (≈ 63.1 µg/mL) and the CHI [12] was 50.

Work on `Cc1[nH]c(/C=C2\C(=O)Nc3ccccc32)c(C)c1CCC(=O)O` [ORANTINIB] yielded an IC50 (MV4-11) of 3.9 µM, a CHI [1] of 42 and a solubility ([2]; buffer, pH 5.5, 24 h, 120 µM) of 5 µM (≈ 1.55 µg/mL). It also gave a logD at 1 h [3] of 3.18, an inhibition [4] of over 100% and a logD at 1 h [5] of 4.6. For the same compound, the pKa at up to 50 µM [6] was 4.1, the inhibition [7] was 76.7% and the logD at 1 h [8] was 1.3. For the same compound, the CHI [9] was 47, the CHI [10] was 75 and the solubility at 24 h, 120 µM [11] was at least 120 µM. It also gave a CHI [12] of 59.
